Shown are actives, neighbours in structure and some others; about 4.5% of the full set was active somewhere.
M18AAP inhibitor: blocks P. falciparum M18 aspartyl aminopeptidase. recombinant PfM18AAP, H-Glu-NHMec fluorogenic cleavage. inhibition, % at 7.35 µM. hit rate 1.2% among 290,000. AID 1822;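 active means inhibition above the campaign mean inhibition over all tested compounds plus 3 SD, cut at about 28% in these data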
UPR CHOP act: apoptotic UPR (CHOP) activation; CHO-CHOP luciferase reporter, luminescence; percent of tunicamycin response over DMSO baseline; AID 449763; activation, % at 10 µM; hit rate 0.34% among 330,000;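 active means at 10 µM dose, activation of 40% or more, normalized to positive control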
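Assay system: CHO-CHOP cells, stable luciferase reporter of PERK-eIF2a-CHOP signalling / Buffer or medium: F12 plus 10% serum / Compound dosing: one dose, 10 µM in 0.5% DMSO / Times: 6 h compound treatment, 37 °C / Technique: luciferase luminescence / Read-out: % reporter activation, DMSO baseline versus tunicamycin full activation / Benchmarks: tunicamycin and DMSO controls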
p97 inhibitor: blocks human p97 ATPase activity. P55072. recombinant p97 ATPase, Kinase-Glo ATP luminescence, 3 h. inhibition, % at 8 µM. hit rate 0.42% among 220,000. AID 1481; in the data active means inhibition above about 15%
Target sequence (P55072 whole entry, looked up): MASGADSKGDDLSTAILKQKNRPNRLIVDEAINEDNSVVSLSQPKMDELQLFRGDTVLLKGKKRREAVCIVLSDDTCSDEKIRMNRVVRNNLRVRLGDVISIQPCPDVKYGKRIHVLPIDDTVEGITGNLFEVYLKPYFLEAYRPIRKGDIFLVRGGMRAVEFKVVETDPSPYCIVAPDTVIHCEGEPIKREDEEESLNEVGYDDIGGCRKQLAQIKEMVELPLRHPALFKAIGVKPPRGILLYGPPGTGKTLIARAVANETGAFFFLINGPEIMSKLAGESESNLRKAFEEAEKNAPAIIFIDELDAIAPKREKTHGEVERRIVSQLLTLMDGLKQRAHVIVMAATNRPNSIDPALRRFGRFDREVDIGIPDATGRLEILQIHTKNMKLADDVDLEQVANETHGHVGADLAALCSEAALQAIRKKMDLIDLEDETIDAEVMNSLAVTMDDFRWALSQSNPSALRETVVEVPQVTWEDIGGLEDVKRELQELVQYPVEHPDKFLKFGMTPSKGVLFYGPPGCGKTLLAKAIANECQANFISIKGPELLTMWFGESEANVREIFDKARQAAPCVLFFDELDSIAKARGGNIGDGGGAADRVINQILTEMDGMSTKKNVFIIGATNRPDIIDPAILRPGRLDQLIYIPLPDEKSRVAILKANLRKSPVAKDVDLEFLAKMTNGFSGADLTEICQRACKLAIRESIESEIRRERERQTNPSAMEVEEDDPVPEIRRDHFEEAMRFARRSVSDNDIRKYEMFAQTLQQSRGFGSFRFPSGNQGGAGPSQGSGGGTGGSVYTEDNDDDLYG
NS3 helicase inh: blocks Hepatitis C virus NS3 helicase unwinding; NS3 helicase DNA unwinding, Cy5 molecular beacon fluorescence; inhibition, % at 10.9 µM; hit rate 0.56% among 290,000; AID 1800;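 active means inhibition above the mean of all tested compounds plus 3 SD, set per campaign, cut at about 35% in these data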
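Assay system: hepatitis C virus NS3 helicase domain fragment enzyme. Also added: annealed dual-labelled DNA beacon duplex, ATP-started. Timing: 1 h reaction at 25 °C, ATP-initiated. Technique: Cy5 fluorescence at 0 and 60 min, beacon hairpin quenching. Evaluation: % inhibition of unwinding. Replication: one well per compound.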
UPR XBP1 act: adaptive UPR (XBP1) activation. CHO-XBP1 luciferase reporter, IRE1-XBP1 UPR activation, luminescence; percent of tunicamycin response, DMSO as zero. activation, % at 20 µM. hit rate 0.33% among 330,000;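 active means versus positive control, 20 µM dose yields 30% or more activation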
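Signal: luciferase luminescence; Assay system: CHO-XBP1 luciferase reporter cells; Amount: one thousand reporter cells per well; Dosing: 20 µM single concentration, DMSO 1%; Benchmarks: high control tunicamycin 10 µg/mL final, low control DMSO vehicle only; Schedule: 6 h compound exposure at 37 °C, 5% CO2; Evaluation: percent activation relative to tunicamycin reference.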
CHOP inh: CHOP inhibition in unfolded protein response | CHO-K1 CHOP-promoter luciferase, tunicamycin-induced, 15-18 h | inhibition, % at 10 µM | hit rate 3.8% among 220,000 | AID 2732;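 active means compounds that reduced the stress-induced luciferase reporter signal by more than about 70% of percent inhibition, limit read from the data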
Of the large screens only hits and unclear results are named; the others gave an inactive call; ! = repeats disagree.

COc1cccc(/C=N/N2CCN(c3ccccc3OC)CC2)c1	CHOP inh 76
Cc1ccccc1NC(=O)Cc1c[nH]c2ccccc12	none (no result: p97 inhibitor, CHOP inh)
COc1cccc(NC2c3ccccc3C(=O)N2Cc2ccco2)c1 (stereo unspecified)	none
Clc1ccccc1CNc1ncnc2nc[nH]c12	none
CC1CCCCC1NS(=O)(=O)c1ccc2c(c1)CC(=O)N2C (stereo unspecified)	none (no result: p97 inhibitor, CHOP inh)
CCCCCCc1cc2cc(S(=O)(=O)c3ccc(F)cc3)c(=O)oc2cc1O	CHOP inh 94
CC(NC(=O)COC(=O)c1cn(-c2ccccc2)nc1-c1cccs1)c1ccccc1 (stereo unspecified)	CHOP inh 90
CC(C)c1nc(N2CCN(C(=O)c3ccco3)CC2)c(C#N)c2c1COC(C)(C)C2	none (no result: p97 inhibitor, CHOP inh)
COc1cc(OC)cc(-n2nnnc2SCC(=O)N2CCCc3ccccc32)c1	none
Cc1noc(-c2ccc(Cl)cc2)c1C(=O)O/N=C(\N)c1ccc(C(C)(C)C)cc1	CHOP inh 80
O=C(Nc1cccc(S(=O)(=O)Nc2ccc(Cl)cc2)c1)c1ccc(Cl)nc1	CHOP inh 73
CC(=O)c1ccc(NC(=O)CCn2c(=S)oc3ccccc32)cc1	none (no result: p97 inhibitor, CHOP inh)
Oc1ccc(-c2nc3c4c(ncn3n2)-c2ccccc2CC42CCCC2)cc1	CHOP inh 106
CC(C)(C)c1ccc(OCc2nc(-c3ccccn3)no2)c(Br)c1	none
CC1=NN(C(N)=S)C(=O)C1N=Nc1ccc([N+](=O)[O-])cc1 (stereo unspecified)	none (no result: p97 inhibitor, CHOP inh)
COc1cccc(/C=N/NC(=O)c2cccc3ccccc23)c1OC	none (no result: M18AAP inhibitor, p97 inhibitor, NS3 helicase inh, CHOP inh)
O=C(Nc1cccc(S(=O)(=O)N2CCCCC2)c1)C1CC1	none (no result: M18AAP inhibitor, p97 inhibitor, NS3 helicase inh, CHOP inh)
CCOc1ccc(Nc2nc(Cc3nnc(SCC(=O)NCc4ccco4)n3CC)cs2)cc1	M18AAP inhibitor 30
COc1ccc(C=NNc2ccc([N+](=O)[O-])cc2S(=O)(=O)Nc2ccccc2C(=O)O)cc1OC	none (no result: M18AAP inhibitor, p97 inhibitor, NS3 helicase inh, CHOP inh)
Cc1cc(N)ccc1N1CCCC1	p97 inhibitor 17
Cc1cc(C)c(OCC(=O)Nc2ccccc2N2CCOCC2)c(C)c1	CHOP inh 78.7
Cc1ccc2nc(-c3sc4nc(C)cc(C)c4c3N)[nH]c2c1	CHOP inh 91
Cc1n[nH]c(=S)n1/N=C/c1ccc(-c2ccccc2[N+](=O)[O-])o1	none
Cc1ccc2occ(C3NC(C(=O)O)CS3)c(=O)c2c1 (stereo unspecified)	M18AAP inhibitor 31
CC(C)c1ccc(/C=N/NC(=O)c2nnn(-c3nonc3N)c2CSC2=NCCS2)cc1	CHOP inh 74.1
CCc1nc(N2CCCCC2)c2oc3ccccc3c2n1	CHOP inh 89.1
Clc1ccc(C[n+]2csc3ccccc32)cc1	M18AAP inhibitor 38 (no result: UPR CHOP act, UPR XBP1 act)
OC(COc1ccc2ccccc2c1)CN1CCN(c2ccc(F)cc2)CC1 (stereo unspecified)	CHOP inh 87
O=C1CC(c2cccc(Cl)c2)c2cc3c(cc2N1)CCC3 (stereo unspecified)	CHOP inh 86
Cc1cc(C)cc(-n2c3nc4ccccc4nc3c3c(=O)n(Cc4ccco4)cnc32)c1	NS3 helicase inh 43, CHOP inh 103
Cc1ccc(C)c(NCC(=O)c2ccc(Cl)cc2)c1	M18AAP inhibitor 28.4 (no result: p97 inhibitor, CHOP inh)
COCCn1c(C)cc(C(=O)COc2ccc(C)nc2[N+](=O)[O-])c1C	p97 inhibitor 14.7
CC1Cc2ccccc2N1C(=O)CSc1nnc(Cn2nnc3ccccc32)n1C (stereo unspecified)	CHOP inh 72
CCOC(=O)c1cc(CC)sc1NC(=O)c1ccc(N2C(=O)CCC2=O)cc1	none
Cc1cc(N)ccc1-n1c(C)ccc1C	none
O=C(Oc1ccc2ccccc2c1Br)N1CCCCCC1	none
CCOC(=O)Cc1cnc(NC(=O)CSc2nc(C(C)C)cc(=O)[nH]2)s1	none (no result: p97 inhibitor, CHOP inh)
Cc1ccc(Cn2c(Sc3ncccn3)nc3c2c(=O)[nH]c(=O)n3C)cc1	none
CCOc1cc(CNCCc2ccc(S(N)(=O)=O)cc2)ccc1OCc1ccc(Cl)cc1	CHOP inh 89.5
COc1ccc(/C(C)=N/NC(=O)c2nnn(-c3nonc3N)c2-c2cccs2)cc1OC	none (no result: p97 inhibitor, CHOP inh)
O=C(NCc1ccco1)c1ccc(Cn2c(=O)c3sccc3n(Cc3cccc(F)c3)c2=O)cc1	CHOP inh 72.2
CC(NC(=O)CCNS(=O)(=O)c1ccc2c(c1)oc(=O)n2C)c1ccccc1 (stereo unspecified)	none (no result: p97 inhibitor, CHOP inh)
N#C/C(=C(/O)CN1CCN(c2ccccc2F)CC1)c1nc(-c2ccc(Cl)cc2)cs1	CHOP inh 82.5
CCOc1ccc(NS(=O)(=O)c2ccc(NS(=O)(=O)c3ccc(SC)cc3)cc2)cc1	CHOP inh 95
Cc1nnc(N/N=C/c2ccc(-c3ccccc3F)o2)n1N	M18AAP inhibitor 52.2
O=C(CCNS(=O)(=O)c1cccc2nonc12)NCCc1ccc(Cl)cc1	CHOP inh 76
CCC1(C)N(O)C(C)(C)C(c2ccc(F)cc2)=[N+]1[O-] (stereo unspecified)	M18AAP inhibitor 29
O=C(Cc1cccs1)Nc1nc2c(ccc3ccccc32)s1	CHOP inh 80.9
COc1ccc(C2CC(c3ccccc3OC(C)=O)=NN2C(C)=O)cc1 (stereo unspecified)	none
CC(C)CNC(=O)/C=C/C=C/CCCC/C=C/c1ccc2c(c1)OCO2	none (no result: M18AAP inhibitor, p97 inhibitor, NS3 helicase inh, CHOP inh)
CCSc1nc2sc3c(c2c(=O)n1-c1ccccc1C)CCN(C)C3	none (no result: p97 inhibitor, CHOP inh)
CCC(C)(C)NC(=O)c1ccc2c(c1)N(CC(=O)NC1CCCC1)C(=O)C(C)(C)O2	none (no result: p97 inhibitor, CHOP inh)
CCCC(=O)n1nc(-c2cccnc2)nc1NCc1ccccc1	CHOP inh 70.2 (no result: UPR CHOP act, UPR XBP1 act)
O=C(Nc1ccccn1)c1c(O)c2cccc3c2n(c1=O)CCC3	none
Cc1nc2ccc(C(C(F)(F)F)(C(F)(F)F)C(F)(F)F)cc2[nH]1	CHOP inh 73
Cc1ccc(-c2noc(CN3CCN(c4ccccc4F)CC3)n2)cc1	CHOP inh 74
Cc1nc(N2CCOCC2)nc2c1CCC2	none
Cc1[nH][nH]c(=O)c1C(c1c(C)[nH][nH]c1=O)c1cn(Cc2cccc3ccccc23)c2ccccc12	p97 inhibitor 26.7
O=C(NC(NC(=O)c1ccccc1)c1ccccc1)c1ccccc1	CHOP inh 79.6
C=C1CCN([C@@H](CC(C)C)C(=O)NCc2cc(OC)c(OC)c(OC)c2)S(=O)(=O)c2ccccc21	none (no result: M18AAP inhibitor, p97 inhibitor, NS3 helicase inh, CHOP inh)
Cc1ccccc1NC(=O)CSc1nc(N2CCCCC2)nc(N2CCCCC2)n1	none
CCC(C)(C)C1CCc2[nH]nc(C(=O)O)c2C1 (stereo unspecified)	none (no result: M18AAP inhibitor, p97 inhibitor, NS3 helicase inh, CHOP inh)
CC(CCc1ccccc1)NC(=O)CC(C)c1ccccc1 (stereo unspecified)	none (no result: p97 inhibitor, CHOP inh)
CN(C)S(=O)(=O)c1ccc(N2CCCC2)c(C(=O)Nc2nc(-c3ccc(F)c(F)c3)cs2)c1	none
COC(=O)c1cc(-c2ccc(OC)c(OC)c2)c2c(=O)[nH]c(=O)n(C)c2n1	none (no result: p97 inhibitor, CHOP inh)
Fc1ccccc1/C=N/Nc1nc(-c2ccccn2)nc2ccccc12	UPR CHOP act 168

Bioassay records (PubChem)
